# Hits are enriched below; roughly 1.5% of the tested compounds scored in any of these assays.
# RanGTP-Imp inh: inhibitors of RanGTP-importin-beta interaction, primary screen, biochemical, FRET, CFP-Ran, YFP-importin-beta, homogeneous | inhibition, % (no concentration beside the values) | actives 1.1% (n = 300,000) | cell-free CFP-Ran/YFP-importin-beta FRET ratio;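 active = more than half of the replicate wells show a fall in the fluorescence ratio signal beyond about 16%, limit read from the data, passing the limit was not always enough; inconclusive = exactly half of the replicate wells pass the set limit; inactive = fewer than half of replicates pass the limit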;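 note: 0% = DMSO wells and 100% = Ran loaded with GDP instead of GTP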
# CaV13 ICDI inh: Primary screen for inhibitors of IQ motif and Ca2+-dependent inactivation inhibitor domain binding in CACNA1D, Förster resonance energy transfer in living cells, … | HEK cells, CFP/YFP FRET ICDI-IQ, plate reader, 10 min; percent FRET-ratio fall versus neutral wells | AID 743397 | inhibition, % at 12.3 µM | actives 0.098% (n = 340,000);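 active = mean replicate inhibition of at least 30% and at least 1% of replicates passing that level; inconclusive = only one of the two criteria is met; inactive = neither criterion is met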;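 note: 0% = median of the neutral control wells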
# Runt-CBFb FRET: Runt domain-CBFb interaction inhibition; actives 0.46% (n = 220,000); inhibition, % at 20 µM; Cerulean-Runt/Venus-CBFb FRET ratio 530/480, 1 h;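 active = inhibition over about 50% at 20 µM in the single-dose screen, limit read from the data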;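 note: 0% = DMSO wells and 100% = excess unlabeled CBFb competitor control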
# Target sequence (Q01196 whole entry, looked up, the tested form may be a part): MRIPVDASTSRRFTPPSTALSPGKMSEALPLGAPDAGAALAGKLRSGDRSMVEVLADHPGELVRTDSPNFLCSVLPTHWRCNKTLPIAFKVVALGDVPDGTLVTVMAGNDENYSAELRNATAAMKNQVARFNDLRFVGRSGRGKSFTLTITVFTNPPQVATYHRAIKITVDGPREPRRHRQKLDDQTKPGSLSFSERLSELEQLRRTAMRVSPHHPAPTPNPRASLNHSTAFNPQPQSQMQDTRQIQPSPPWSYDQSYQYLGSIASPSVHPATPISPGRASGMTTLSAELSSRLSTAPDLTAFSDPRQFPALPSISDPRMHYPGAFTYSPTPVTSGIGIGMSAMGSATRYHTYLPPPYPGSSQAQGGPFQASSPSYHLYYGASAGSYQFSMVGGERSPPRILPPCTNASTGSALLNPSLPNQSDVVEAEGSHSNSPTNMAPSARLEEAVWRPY
# Target sequence (Q13951 whole entry, looked up, the tested form may be a part): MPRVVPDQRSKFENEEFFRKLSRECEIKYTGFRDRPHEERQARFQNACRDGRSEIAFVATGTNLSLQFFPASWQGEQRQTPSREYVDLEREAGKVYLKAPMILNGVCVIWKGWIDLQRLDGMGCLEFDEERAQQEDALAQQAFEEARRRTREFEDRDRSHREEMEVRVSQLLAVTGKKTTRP
#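 Assay system: Cerulean-Runt domain fusion protein, energy donor; Signal: fluorescence energy transfer, 422 nm excitation, 530/480 nm emission; Timing: 1 h compound exposure, room temperature; Control set: unlabeled CBFb; Medium: Tris buffer pH 7.5 with salts and BSA; Compound: single test concentration of 20 µM, 1% DMSO final; Probe or stimulus: Venus-CBFb 100 nM.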
# Runt-SMMHC FRET: blocks binding of human RUNX1 Runt domain to CBFb-SMMHC. actives 0.74% (n = 220,000). inhibition, % at 20 µM. Cerulean-Runt/Venus-CBFb-SMMHC FRET ratio 530/480, 1 h. AID 1434;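 active = mean inhibition across duplicate retests at 20 µM reaching about 50%, limit read from the data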;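 note: 0% = DMSO wells and 100% = wells with excess untagged CBFb-SMMHC; inhibitors lower the FRET ratio by blocking Runt binding to CBFb-SMMHC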
# Hck-Nef inh: human Hck-Nef kinase inhibition | P08631 | Recombinant Hck-YEEI plus Nef, Z-Lyte FRET kinase assay | inhibition, % at 20 µM | actives 0.68% (n = 220,000);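 active = Hck-Nef kinase inhibition above about 50%, limit read from the data; inactive = inhibition below that limit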;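 note: 0% = DMSO with Hck plus Nef and 100% = Hck alone without Nef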
# Runt-CBFb TRFRET: inhibitors of human RUNX1 Runt domain binding to CBFb. inhibition, % at 20 µM. actives 20% (n = 480). AID 1502. TR-FRET RUNX1 Runt domain-CBFb binding. shares compounds with Runt-CBFb FRET; in the data active = inhibition above about 40%
# YIC FRET counter: counter-screen: alters YIC FRET probe signal; actives 40% (n = 1,000); shares compounds with RanGTP-Imp inh; IC50, µM; Purified YIC probe, intramolecular FRET ratio YFP/CFP;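 active = fitted half-maximal inhibitory concentration no more than tenfold above the top dose tested; inconclusive = flat fit with 30 to 70% activity, or poor fit; inactive = half-maximal concentration beyond tenfold above the top dose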
# Hck Nef conf: confirmation of Hck-Nef kinase inhibitors. actives 28% (n = 1,300). calls only at 10 µM. shares compounds with Hck-Nef inh. Recombinant Hck-YEEI:Nef, Z-Lyte FRET kinase assay;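 active = average inhibition of at least 50%, with Z-scores no higher than 3 in both the phospho-tyrosine peptide and fluorescence counterscreens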
# * hit, by the source's call; i = inactive; u = inconclusive; x = not tested or not shown; + = active, no number.
SMILES,RanGTP-Imp inh,CaV13 ICDI inh,Runt-CBFb FRET,Runt-SMMHC FRET,Hck-Nef inh,others
CC(=O)N1CN2CN(C(C)=O)CC(C(=O)c3ccccc3)(C2)C1,20.7*,x,-0.8,2.0,4.2,YIC FRET counter=>50
CNS(=O)(=O)c1ccc(N=Cc2c(O)n(-c3ccc(C)cc3)c(=O)[nH]c2=O)cc1,0.6,3.6,-0.8,-0.8,17.1,
O=[N+]([O-])c1ccccc1-c1cc(-c2ccccc2)cc(-c2ccccc2)[n+]1Cc1ccccc1Cl,-0.9,-9.1,x,x,x,
COCCOC(=O)c1c(N)n(Cc2ccccc2)c2nc3ccccc3nc12,18.6*,-2.9,50.7*,107.8*,33.7,Runt-CBFb TRFRET=1.3;YIC FRET counter=46.5*
C/C=C(\C)C(=O)N[C@@H](c1ccccc1)[C@@H](O)C(=O)O[C@H]1C[C@@]2(O)[C@@H](OC(=O)c3ccccc3)C3[C@](C)(C(=O)[C@H](O)C(=C1C)C2(C)C)[C@@H](O)C[C@H]1OC[C@@]31OC(C)=O (stereo not given in full),-0.3,x,x,x,x,
COc1cc(OC)c(OC)cc1/C=C1\C(=O)NC(=O)N(Cc2ccccc2)C1=O,-0.1,3.6,0.3,2.8,7.6,
Cc1cccc(N2C(=O)NC(=O)/C(=C/c3ccc(-c4ccc(C(=O)O)c(Cl)c4)o3)C2=O)c1,1.4,x,16.4,17.1,58.9*,Hck Nef conf=i
CC(=O)N1CN2CN(C(C)=O)CC(C(=O)c3ccc([N+](=O)[O-])cc3)(C2)C1,0.9,1.7,-1.9,1.7,20.8,
Cc1cccn2c(=O)c3cc(C(=O)N4CCC5(CC4)OCCO5)n(C)c3nc12,3.0,-4.2,28.8,83.3*,54.4*,
COc1ccc(N2C(=O)NC(=O)/C(=C/c3ccc([N+](=O)[O-])s3)C2=O)cc1,u,-4.4,23.4,30.2,19.4,
COc1ccc(N2C(=O)/C(=C/c3cccs3)C(=O)NC2=S)cc1,7.6,-0.9,23.7,26.3,21.0,
O=C(O)CCn1cc(C=C2C(=O)NC(=S)NC2=O)c(-c2ccccc2)n1,5.9,-6.7,25.6,32.8,90.0*,Hck Nef conf=i
Cc1cc(C=C(C#N)C#N)ccc1N1CCCC1,31.1*,-4.9,-32.1,-63.0,21.2,YIC FRET counter=>26
COC(=O)[C@@H]1N=C(c2ccc(OC)cc2)O[C@]12C(=O)N(Cc1ccc(OC)cc1)c1ccccc12,x,-6.7,x,x,x,
Nc1cc2nc3ccccc3nc2cc1N,-2.1,-22.0,17.8,-371.8,57.4*,Hck Nef conf=i
CCCCN1C(=O)NC(=O)C2(Cc3ccccc3N3CCOCC32)C1=O (stereo not given),-2.3,-5.0,-2.8,-0.3,0.2,
CN(C)c1ccc(/C=C2/C(=O)NC(=O)N(Cc3ccco3)C2=O)cc1,0.4,-3.8,37.6,15.8,0.7,
O=C(O)CCn1cc(C=C2C(=O)NC(=S)NC2=O)c(-c2cc3ccccc3oc2=O)n1,3.5,-4.1,20.6,22.7,47.7,
COc1ccc(/C=C2/C(=O)N(Cc3ccco3)C(=O)N(C(C)C)C2=O)cc1,x,-5.5,17.4,-0.3,95.1*,Hck Nef conf=i
CCOC(=O)[C@@]1(C#N)C(c2ccc(Cl)c(Cl)c2)[C@H](C(N)=O)N2C=C(C(C)=O)C=C[C@H]21 (stereo not given in full),x,x,1.7,2.7,1.8,
CC(C)OC(=O)c1c(N)n(CC2CCCO2)c2nc3ccccc3nc12 (stereo not given),23.6*,-5.2,71.8*,92.0*,30.7,YIC FRET counter=19.9*
C=CCN1C(=O)NC(=O)/C(=C\c2ccc(-c3ccccc3[N+](=O)[O-])o2)C1=O,-1.3,1.8,-0.6,23.3,70.0*,Hck Nef conf=+
C=CCN1C(=O)/C(=C/c2ccc(N3CCOCC3)o2)C(=O)NC1=S,-23.3,-6.0,-3.3,-51.4,2.7,
COc1ccc2[nH]c(C)c(CCNCc3cccnc3)c2c1,x,-11.9,x,x,x,
CCCCn1c(N)c(C(=O)OCCOC)c2nc3ccccc3nc21,u,-3.2,61.8*,106.8*,66.4*,Runt-CBFb TRFRET=27.1
SMILES,RanGTP-Imp inh,CaV13 ICDI inh,Runt-CBFb FRET,Runt-SMMHC FRET,Hck-Nef inh,others
C=CCN1CCc2cccc3c2[C@H]1Cc1ccc(O)c(O)c1-3,18.7*,-3.4,x,x,x,YIC FRET counter=>50
COC(=O)C1=C(N)Oc2c(c(=O)oc3ccccc23)C1c1cccnc1 (stereo not given),-2.3,-5.1,-0.4,0.7,1.7,
O=C(Nc1cccc(OC(=O)N2CCOCC2)c1)N1CCOCC1,-1.7,-5.7,1.1,0.2,2.4,
CC1(C)C(=O)C=C[C@]2(C)[C@H]3CC[C@@]4(C)[C@H](c5ccoc5)OC(=O)[C@H]5O[C@]54[C@]3(C)[C@H](O)C[C@@H]12,4.1,x,-0.3,0.3,-5.3,
CC(C)N1CCOC(c2ccc(O)c(O)c2)C1 (stereo not given),x,-5.1,x,x,x,
Cc1cc(OCC(=O)NCC2CCC(C(=O)O)CC2)c2c3c(c(=O)oc2c1)CCC3 (stereo not given),1.2,x,x,x,x,
COc1ccc(N2C(=O)NC(=O)/C(=C\c3ccc([N+](=O)[O-])s3)C2=O)cc1,-2.7,5.3,20.0,-3.0,63.7*,Hck Nef conf=i
CN1CC2=CC(O)CC3Oc4c(O)ccc(c4[C@]23C)C1 (stereo not given in full),25.5*,x,x,x,x,YIC FRET counter=>50
O=C1NC(=O)N(Cc2ccco2)C(=O)/C1=C/c1ccc(-c2cccc([N+](=O)[O-])c2)o1,x,x,34.7,32.2,52.4*,Hck Nef conf=+
CCN1/C(=C\C=C\C2=[N+](CC)c3ccccc3C2(C)C)C(C)(C)c2ccccc21,26.8*,x,7.6,18.3,3.4,YIC FRET counter=29.8*
COc1ccc(N2C(=O)/C(=C/C=C/c3ccccc3[N+](=O)[O-])C(=O)NC2=S)cc1,-1.9,-5.3,12.2,-5.6,62.8*,Hck Nef conf=+
CCCCNC(=O)c1c(N)n(Cc2ccc3c(c2)OCO3)c2nc3ccccc3nc12,32.3*,-7.8,10.1,36.8,13.5,YIC FRET counter=3.12*
CC(C)CCn1c(=O)c(C(=O)NCc2ccc3c(c2)OCO3)c(O)c2ccccc21,2.1,-3.4,x,x,x,
O=c1cccc2n1CC1CC2CN(S(=O)(=O)c2cc(Cl)ccc2Cl)C1 (stereo not given),-1.5,-10.0,x,x,x,
O=C(Nc1cccc(OC(=O)N2CCCCC2)c1)N1CCCCC1,21.1*,x,0.5,-0.8,1.7,YIC FRET counter=>50

# Compound activity from PubChem.
